Assay results reported in ChEMBL document CHEMBL1649256, “Comparison of assessment of oxygen consumption, Etest, and CLSI M38-A2 broth microdilution methods for evaluation of the susceptibility of Aspergillus fumigatus to posaconazole” (2009).
≈ marks a conversion by molar mass, not a printed value.

Columns and labels:
Type in all cases: functional
[1] = system: Aspergillus fumigatus; assay: Antimicrobial activity against Aspergillus fumigatus isolate 32 after 48 hrs by Etest; details: isolate 32, 48 h
Method in brief: (§1)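 Posaconazole Etest strips on RPMI 1640 agar with 2% glucose, pH 7.0, run per the strip maker's instructions. Incubated at 35°C. MIC read at 24 h and at 48 h, matching the time in each line.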

[2] = system: Aspergillus fumigatus; assay: Antimicrobial activity against Aspergillus fumigatus isolate 1 after 24 hrs by Etest; details: isolate 1, 24 h
Method in brief: (§2)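 Posaconazole Etest strips placed on RPMI 1640 agar with 2% glucose, pH 7.0, and run per the strip maker's instructions. Incubation at 35°C, with the MIC read at 24 h and at 48 h.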

[3] = system: Aspergillus fumigatus; assay: Antimicrobial activity against Aspergillus fumigatus isolate 30 after 48 hrs by Etest; details: isolate 30, 48 h
Method in brief: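 Etest strips on RPMI 1640 agar with 2% glucose, pH 7.0, run per manufacturer's instructions. Incubated at 35°C; MIC read at 48 h.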

[4] = system: Aspergillus fumigatus; assay: Antimicrobial activity against Aspergillus fumigatus isolate 47 after 48 hrs by Etest; details: isolate 47, 48 h
[5] = system: Aspergillus fumigatus; assay: Antimicrobial activity against Aspergillus fumigatus isolate 3 after 24 hrs by Etest; details: isolate 3, 24 h
Method in brief: (§3)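 Etest strips on RPMI 1640 agar with 2% glucose, pH 7.0, run per manufacturer's instructions. Incubated at 35°C; MIC read at 24 h.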

[6] = system: Aspergillus fumigatus; assay: Antimicrobial activity against Aspergillus fumigatus isolate 41 after 24 hrs by Etest; details: isolate 41, 24 h; method in brief: as §1
[7] = system: Aspergillus fumigatus; assay: Antimicrobial activity against Aspergillus fumigatus isolate 33 by CLSI M38-A2 broth microdilution method
Method in brief: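 CLSI M38-A2 broth microdilution with posaconazole. MIC taken as the lowest concentration with no visible growth at 48 h. C. parapsilosis ATCC 22019 and C. krusei ATCC 6258 were included as QC strains in every run.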

[8] = system: Aspergillus fumigatus; assay: Antimicrobial activity against Aspergillus fumigatus isolate 49 by oxygen consumption method
[9] = system: Aspergillus fumigatus; assay: Antimicrobial activity against Aspergillus fumigatus isolate 29 by oxygen consumption method
Method in brief: (§4)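 Conidial suspension in RPMI 1640 broth, 1.5 ml, with two drug concentrations (0.25 and 2 μg/ml). Tubes agitated 12 h at 37°C in a biological oxygen monitor. Available oxygen monitored continuously and quantified to assign the MIC.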

[10] = system: Aspergillus fumigatus; assay: Antimicrobial activity against Aspergillus fumigatus isolate 50 after 24 hrs by Etest; details: isolate 50, 24 h
[11] = system: Aspergillus fumigatus; assay: Antimicrobial activity against Aspergillus fumigatus isolate 45 by oxygen consumption method
[12] = system: Aspergillus fumigatus; assay: Antimicrobial activity against Aspergillus fumigatus isolate 20 by oxygen consumption method; method in brief: as §4
[13] = system: Aspergillus fumigatus; assay: Antimicrobial activity against Aspergillus fumigatus isolate 9 by CLSI M38-A2 broth microdilution method
[14] = system: Aspergillus fumigatus; assay: Antimicrobial activity against Aspergillus fumigatus isolate 16 by CLSI M38-A2 broth microdilution method
Method in brief: (§5)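 Posaconazole broth microdilution follows CLSI M38-A2. The MIC is the lowest concentration with no visible growth at 48 h. Candida parapsilosis ATCC 22019 and Candida krusei ATCC 6258 were included as QC strains in every run.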

[15] = system: Aspergillus fumigatus; assay: Antimicrobial activity against Aspergillus fumigatus isolate 42 after 24 hrs by Etest; details: isolate 42, 24 h; method in brief: as §1
[16] = system: Aspergillus fumigatus; assay: Antimicrobial activity against Aspergillus fumigatus isolate 17 by CLSI M38-A2 broth microdilution method; method in brief: as §5
[17] = system: Aspergillus fumigatus; assay: Antimicrobial activity against Aspergillus fumigatus isolate 36 after 24 hrs by Etest; details: isolate 36, 24 h; method in brief: as §1
[18] = system: Aspergillus fumigatus; assay: Antimicrobial activity against Aspergillus fumigatus isolate 11 by CLSI M38-A2 broth microdilution method; method in brief: as §5
[19] = system: Aspergillus fumigatus; assay: Antimicrobial activity against Aspergillus fumigatus isolate 41 by oxygen consumption method
Method in brief: (§6)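 Conidial suspension in RPMI 1640 broth, tested at two posaconazole levels (0.25 and 2 μg/ml). Agitated for 12 h at 37°C in a biological oxygen monitor. MIC derived from continuous monitoring and quantification of the available oxygen.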

[20] = system: Aspergillus fumigatus; assay: Antimicrobial activity against Aspergillus fumigatus isolate 6 after 48 hrs by Etest; details: isolate 6, 48 h
[21] = system: Aspergillus fumigatus; assay: Antimicrobial activity against Aspergillus fumigatus isolate 15 after 48 hrs by Etest; details: isolate 15, 48 h; method in brief: as §2
[22] = system: Aspergillus fumigatus; assay: Antimicrobial activity against Aspergillus fumigatus isolate 3 by CLSI M38-A2 broth microdilution method
Method in brief: (§7)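 Reference broth microdilution per CLSI M38-A2. MIC read as absence of visible growth at 48 h. C. parapsilosis ATCC 22019 and C. krusei ATCC 6258 QC strains run in each test session.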

[23] = system: Aspergillus fumigatus; assay: Antimicrobial activity against Aspergillus fumigatus isolate 12 after 24 hrs by Etest; details: isolate 12, 24 h; method in brief: as §2
[24] = system: Aspergillus fumigatus; assay: Antimicrobial activity against Aspergillus fumigatus isolate 45 by CLSI M38-A2 broth microdilution method
[25] = system: Aspergillus fumigatus; assay: Antimicrobial activity against Aspergillus fumigatus isolate 3 by oxygen consumption method; method in brief: as §4
[26] = system: Aspergillus fumigatus; assay: Antimicrobial activity against Aspergillus fumigatus isolate 23 by CLSI M38-A2 broth microdilution method; method in brief: as §7
[27] = system: Aspergillus fumigatus; assay: Antimicrobial activity against Aspergillus fumigatus isolate 21 by CLSI M38-A2 broth microdilution method; method in brief: as §7
[28] = system: Aspergillus fumigatus; assay: Antimicrobial activity against Aspergillus fumigatus isolate 22 after 24 hrs by Etest; details: isolate 22, 24 h; method in brief: as §3
[29] = system: Aspergillus fumigatus; assay: Antimicrobial activity against Aspergillus fumigatus isolate 30 by CLSI M38-A2 broth microdilution method; method in brief: as §7
[30] = system: Aspergillus fumigatus; assay: Antimicrobial activity against Aspergillus fumigatus isolate 18 after 24 hrs by Etest; details: isolate 18, 24 h; method in brief: as §2
[31] = system: Aspergillus fumigatus; assay: Antimicrobial activity against Aspergillus fumigatus isolate 5 by oxygen consumption method
[32] = system: Aspergillus fumigatus; assay: Antimicrobial activity against Aspergillus fumigatus isolate 6 by CLSI M38-A2 broth microdilution method
[33] = system: Aspergillus fumigatus; assay: Antimicrobial activity against Aspergillus fumigatus isolate 24 by oxygen consumption method; method in brief: as §4
[34] = system: Aspergillus fumigatus; assay: Antimicrobial activity against Aspergillus fumigatus isolate 31 after 24 hrs by Etest; details: isolate 31, 24 h; method in brief: as §3
[35] = system: Aspergillus fumigatus; assay: Antimicrobial activity against Aspergillus fumigatus isolate 38 after 24 hrs by Etest; details: isolate 38, 24 h; method in brief: as §1
[36] = system: Aspergillus fumigatus; assay: Antimicrobial activity against Aspergillus fumigatus isolate 49 after 48 hrs by Etest; details: isolate 49, 48 h
[37] = system: Aspergillus fumigatus; assay: Antimicrobial activity against Aspergillus fumigatus isolate 39 after 48 hrs by Etest; details: isolate 39, 48 h; method in brief: as §1
[38] = system: Aspergillus fumigatus; assay: Antimicrobial activity against Aspergillus fumigatus isolate 11 by oxygen consumption method
Method in brief: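 Conidial suspension in RPMI 1640 broth with posaconazole at 0.25 and 2 μg/ml. Tubes agitated 12 h at 37°C in a biological oxygen monitor. Available oxygen was monitored continuously, and the MIC was assigned from the oxygen quantification.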

[39] = system: Aspergillus fumigatus; assay: Antimicrobial activity against Aspergillus fumigatus isolate 43 after 24 hrs by Etest; details: isolate 43, 24 h; method in brief: as §1
[40] = system: Aspergillus fumigatus; assay: Antimicrobial activity against Aspergillus fumigatus isolate 14 by CLSI M38-A2 broth microdilution method; method in brief: as §5
[41] = system: Aspergillus fumigatus; assay: Antimicrobial activity against Aspergillus fumigatus isolate 39 by oxygen consumption method; method in brief: as §6
[42] = system: Aspergillus fumigatus; assay: Antimicrobial activity against Aspergillus fumigatus isolate 27 by oxygen consumption method; method in brief: as §4
[43] = system: Aspergillus fumigatus; assay: Antimicrobial activity against Aspergillus fumigatus isolate 35 after 48 hrs by Etest; details: isolate 35, 48 h; method in brief: as §1
[44] = system: Aspergillus fumigatus; assay: Antimicrobial activity against Aspergillus fumigatus isolate 34 after 24 hrs by Etest; details: isolate 34, 24 h; method in brief: as §1

SMILES: CC[C@@H]([C@H](C)O)n1ncn(-c2ccc(N3CCN(c4ccc(OC[C@@H]5CO[C@@](Cn6cncn6)(c6ccc(F)cc6F)C5)cc4)CC3)cc2)c1=O [POSACONAZOLE]
- MIC [1]: 0.25 µg/mL (≈ 0.357 µM)
- MIC [2]: 8 µg/mL (≈ 11.4 µM)
- MIC [3]: 0.5 µg/mL (≈ 0.713 µM)
- MIC [4]: ≤ 0.03 µg/mL
- MIC [5]: 1 µg/mL (≈ 1.43 µM)
- MIC [6]: ≤ 0.03 µg/mL
- MIC [7]: 0.125 µg/mL (≈ 0.178 µM)
- MIC [8]: ≥ 0.5 µg/mL
- MIC [9]: ≤ 0.25 µg/mL
- MIC [10]: 0.25 µg/mL (≈ 0.357 µM)
- MIC [11]: ≥ 0.5 µg/mL
- MIC [12]: ≤ 0.25 µg/mL
- MIC [13]: 0.25 µg/mL (≈ 0.357 µM)
- MIC [14]: 0.125 µg/mL (≈ 0.178 µM)
- MIC [15]: 0.06 µg/mL (≈ 0.0856 µM)
- MIC [16]: 0.125 µg/mL (≈ 0.178 µM)
- MIC [17]: 0.06 µg/mL (≈ 0.0856 µM)
- MIC [18]: 0.25 µg/mL (≈ 0.357 µM)
- MIC [19]: ≤ 0.25 µg/mL
- MIC [20]: 4 µg/mL (≈ 5.71 µM)
- MIC [21]: 0.06 µg/mL (≈ 0.0856 µM)
- MIC [22]: 1 µg/mL (≈ 1.43 µM)
- MIC [23]: 0.25 µg/mL (≈ 0.357 µM)
- MIC [24]: 0.125 µg/mL (≈ 0.178 µM)
- MIC [25]: ≥ 0.5 µg/mL
- MIC [26]: 0.125 µg/mL (≈ 0.178 µM)
- MIC [27]: 0.125 µg/mL (≈ 0.178 µM)
- MIC [28]: 0.25 µg/mL (≈ 0.357 µM)
- MIC [29]: 0.125 µg/mL (≈ 0.178 µM)
- MIC [30]: 0.125 µg/mL (≈ 0.178 µM)
- MIC [31]: ≥ 0.5 µg/mL
- MIC [32]: 0.125 µg/mL (≈ 0.178 µM)
- MIC [33]: ≤ 0.25 µg/mL
- MIC [34]: 0.06 µg/mL (≈ 0.0856 µM)
- MIC [35]: 0.06 µg/mL (≈ 0.0856 µM)
- MIC [36]: 0.5 µg/mL (≈ 0.713 µM)
- MIC [37]: 2 µg/mL (≈ 2.85 µM)
- MIC [38]: ≤ 0.25 µg/mL
- MIC [39]: ≤ 0.03 µg/mL
- MIC [40]: 0.125 µg/mL (≈ 0.178 µM)
- MIC [41]: ≥ 0.5 µg/mL
- MIC [42]: ≥ 0.5 µg/mL
- MIC [43]: 0.25 µg/mL (≈ 0.357 µM)
- MIC [44]: ≤ 0.03 µg/mL
